Experimental data as given in ChEMBL document CHEMBL3091355, “Designing and synthesis of novel antimicrobial heterocyclic analogs of fatty acids” (2013).
≈ marks a conversion by molar mass, not a printed value.

Tests used:
Assay type in all cases: functional
Candida albicans [1] = experiment: Antifungal activity against Candida albicans after 20 hrs by agar dilution method
Procedure, shortened: (§1)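 Clinical Candida isolates purified and subcultured on SC, SCC and PDA media before testing. Compounds were dissolved in DMSO as a stock, then diluted into solid PDA medium to final concentrations of 0.0312 to 256.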

Candida tropicalis [2] = experiment: Antifungal activity against Candida tropicalis clinical isolate after 20 hrs by agar dilution method
Candida parapsilosis [3] = experiment: Antifungal activity against Candida parapsilosis clinical isolate after 20 hrs by agar dilution method; settings: Lodderomyces parapsilosis
Pichia kudriavzevii [4] = experiment: Fungicidal activity against Candida krusei by micro dilution method
Candida parapsilosis [5] = experiment: Fungicidal activity against Candida parapsilosis by micro dilution method; settings: Lodderomyces parapsilosis
Candida dubliniensis [6] = experiment: Antifungal activity against Candida dubliniensis after 20 hrs by agar dilution method
Nakaseomyces glabratus [7] = experiment: Antifungal activity against Candida glabrata after 20 hrs by agar dilution method
Candida tropicalis [8] = experiment: Antifungal activity against Candida tropicalis after 20 hrs by agar dilution method
Candida dubliniensis [9] = experiment: Fungicidal activity against Candida dubliniensis by micro dilution method
Candida tropicalis [10] = experiment: Fungicidal activity against Candida tropicalis clinical isolate by micro dilution method
Candida albicans [11] = experiment: Fungicidal activity against Candida albicans clinical isolate by micro dilution method
Candida tropicalis [12] = experiment: Fungicidal activity against Candida tropicalis by micro dilution method
Candida parapsilosis [13] = experiment: Antifungal activity against Candida parapsilosis after 20 hrs by agar dilution method; settings: Lodderomyces parapsilosis
Nakaseomyces glabratus [14] = experiment: Fungicidal activity against Candida glabrata by micro dilution method
Candida parapsilosis [15] = experiment: Fungicidal activity against Candida parapsilosis clinical isolate by micro dilution method; settings: Lodderomyces parapsilosis
Candida albicans [16] = experiment: Fungicidal activity against Candida albicans by micro dilution method
Pichia kudriavzevii [17] = experiment: Antifungal activity against Candida krusei after 20 hrs by agar dilution method
Candida albicans [18] = experiment: Antifungal activity against Candida albicans clinical isolate after 20 hrs by agar dilution method
Klebsiella pneumoniae [19] = experiment: Antibacterial activity against Klebsiella pneumoniae clinical isolate after 24 hrs by broth micro dilution method
Escherichia coli [20] = experiment: Antibacterial activity against Escherichia coli ATCC 25922 after 24 hrs by broth micro dilution method; settings: ATCC 25922, 24 h
Procedure, shortened: (§2)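 MIC by broth microdilution; growth read visually and spectrophotometrically. MIC taken as the lowest concentration giving complete inhibition of bacterial growth.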

Klebsiella pneumoniae [21] = experiment: Antibacterial activity against Klebsiella pneumoniae clinical isolate after 24 hrs by disc diffusion method
Streptococcus pyogenes [22] = experiment: Antibacterial activity against Streptococcus pyogenes clinical isolate after 24 hrs by broth micro dilution method
Pseudomonas aeruginosa [23] = experiment: Bactericidal activity against Pseudomonas aeruginosa ATCC 27853 after 18 to 24 hrs; settings: read-out: MBC99.9
Procedure, shortened: (§3)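 MBC taken as the lowest concentration that killed the bacteria completely.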

Staphylococcus aureus [24] = experiment: Antibacterial activity against Staphylococcus aureus after 24 hrs by disc diffusion method
Procedure, shortened: (§4)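 Disk diffusion on agar; activity measured as the halo zone of inhibition around the disk.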

Pseudomonas aeruginosa [25] = experiment: Antibacterial activity against Pseudomonas aeruginosa ATCC 27853 after 24 hrs by broth micro dilution method; settings: ATCC 27853, 24 h; procedure, shortened: as §2
Escherichia coli [26] = experiment: Antibacterial activity against Escherichia coli ATCC 25922 after 24 hrs by disc diffusion method; procedure, shortened: as §4
Streptococcus pyogenes [27] = experiment: Antibacterial activity against Streptococcus pyogenes clinical isolate after 24 hrs by disc diffusion method
Streptococcus pyogenes [28] = experiment: Bactericidal activity against Streptococcus pyogenes clinical isolate after 18 to 24 hrs; settings: read-out: MBC99.9
Staphylococcus aureus [29] = experiment: Bactericidal activity against Staphylococcus aureus after 18 to 24 hrs; settings: read-out: MBC99.9; procedure, shortened: as §3
Staphylococcus aureus [30] = experiment: Antibacterial activity against Staphylococcus aureus after 24 hrs by broth micro dilution method; procedure, shortened: as §2
Pseudomonas aeruginosa [31] = experiment: Antibacterial activity against Pseudomonas aeruginosa ATCC 27853 after 24 hrs by disc diffusion method; procedure, shortened: as §4
Klebsiella pneumoniae [32] = experiment: Bactericidal activity against Klebsiella pneumoniae clinical isolate after 18 to 24 hrs; settings: read-out: MBC99.9
Escherichia coli [33] = experiment: Bactericidal activity against Escherichia coli ATCC 25922 after 18 to 24 hrs; settings: read-out: MBC99.9; procedure, shortened: as §3
Candida tropicalis [34] = experiment: Antifungal activity against fluconazole, itraconazole-resistant Candida tropicalis clinical isolate after 20 hrs by agar dilution method; procedure, shortened: as §1
Candida albicans [35] = experiment: Fungicidal activity against fluconazole, itraconazole-resistant Candida albicans clinical isolate by micro dilution method
Candida albicans [36] = experiment: Antifungal activity against fluconazole, itraconazole-resistant Candida albicans clinical isolate after 20 hrs by agar dilution method; procedure, shortened: as §1

Structure (SMILES)	MIC90 (Candida albicans [1]) [µg/mL]	MIC90 (Candida tropicalis [2]) [µg/mL]	MIC90 (Candida parapsilosis [3]) [µg/mL]	MFC (Pichia kudriavzevii [4]) [µg/mL]	MFC (Candida parapsilosis [5]) [µg/mL]	MIC90 (Candida dubliniensis [6]) [µg/mL]	MIC90 (Nakaseomyces glabratus [7]) [µg/mL]	MIC90 (Candida tropicalis [8]) [µg/mL]	MFC (Candida dubliniensis [9]) [µg/mL]	MFC (Candida tropicalis [10]) [µg/mL]	MFC (Candida albicans [11]) [µg/mL]	MFC (Candida tropicalis [12]) [µg/mL]	MIC90 (Candida parapsilosis [13]) [µg/mL]	MFC (Nakaseomyces glabratus [14]) [µg/mL]	MFC (Candida parapsilosis [15]) [µg/mL]	MFC (Candida albicans [16]) [µg/mL]	MIC90 (Pichia kudriavzevii [17]) [µg/mL]	MIC90 (Candida albicans [18]) [µg/mL]	MIC (Klebsiella pneumoniae [19]) [µg/mL]	MIC (Escherichia coli [20]) [µg/mL]	other results
OC(Cn1cncn1)(Cn1cncn1)c1ccc(F)cc1F [FLUCONAZOLE]	> 256	16 (≈ 52.2 µM)	0.5 (≈ 1.63 µM)	> 256	32 (≈ 104 µM)	2 (≈ 6.53 µM)	8 (≈ 26.1 µM)	32 (≈ 104 µM)	> 256	256 (≈ 836 µM)	> 256	256 (≈ 836 µM)	4 (≈ 13.1 µM)	128 (≈ 418 µM)	1 (≈ 3.27 µM)	> 256	32 (≈ 104 µM)	8 (≈ 26.1 µM)			
CCC(C)n1ncn(-c2ccc(N3CCN(c4ccc(OCC5COC(Cn6cncn6)(c6ccc(Cl)cc6Cl)O5)cc4)CC3)cc2)c1=O (centres undefined) [ITRACONAZOLE]	> 256	1 (≈ 1.42 µM)	0.25 (≈ 0.354 µM)	0.12 (≈ 0.17 µM)	0.5 (≈ 0.709 µM)	> 256	0.12 (≈ 0.17 µM)	> 256	> 256	> 256	> 256	> 256	0.6 (≈ 0.85 µM)	> 256		> 256	0.6 (≈ 0.85 µM)	0.12 (≈ 0.17 µM)			
CCCC1=NOC(CCCCCCCCC(=O)OC)C1 (centres undefined)	> 256	> 256	> 256	> 256	> 256	> 256	> 256	> 256	> 256	128 (≈ 452 µM)	128 (≈ 452 µM)	> 256	> 256	> 256	> 256	> 256	> 256	> 256	100 (≈ 353 µM)	100 (≈ 353 µM)	diameter of the inhibition zone (DIZ) (Klebsiella pneumoniae [21]): 17.1 mm; MIC (Streptococcus pyogenes [22]): 50 µg/mL (≈ 176 µM); MBC (Pseudomonas aeruginosa [23]): > 100 µg/mL; diameter of the inhibition zone (DIZ) (Staphylococcus aureus [24]): 18.1 mm; MIC (Pseudomonas aeruginosa [25]): 100 µg/mL (≈ 353 µM); diameter of the inhibition zone (DIZ) (Escherichia coli [26]): 25.1 mm; diameter of the inhibition zone (DIZ) (Streptococcus pyogenes [27]): 20.2 mm; MBC (Streptococcus pyogenes [28]): 100 µg/mL (≈ 353 µM); MBC (Staphylococcus aureus [29]): > 100 µg/mL; MIC (Staphylococcus aureus [30]): 50 µg/mL (≈ 176 µM); diameter of the inhibition zone (DIZ) (Pseudomonas aeruginosa [31]): 30.1 mm; MBC (Klebsiella pneumoniae [32]): > 100 µg/mL; MBC (Escherichia coli [33]): > 100 µg/mL
CCCCCC[C@@H](O)CC1C(CCC)=NOC1CCCCCCCC(=O)OC (some centres undefined)	128 (≈ 322 µM)	64 (≈ 161 µM)	128 (≈ 322 µM)	128 (≈ 322 µM)	128 (≈ 322 µM)	32 (≈ 80.5 µM)	32 (≈ 80.5 µM)	64 (≈ 161 µM)	256 (≈ 644 µM)	256 (≈ 644 µM)	256 (≈ 644 µM)	> 256	32 (≈ 80.5 µM)	256 (≈ 644 µM)	> 256	256 (≈ 644 µM)	64 (≈ 161 µM)	32 (≈ 80.5 µM)	25 (≈ 62.9 µM)	25 (≈ 62.9 µM)	diameter of the inhibition zone (DIZ) (Klebsiella pneumoniae [21]): 19.2 mm; MIC (Streptococcus pyogenes [22]): 25 µg/mL (≈ 62.9 µM); MBC (Pseudomonas aeruginosa [23]): 50 µg/mL (≈ 126 µM); MIC90 (Candida tropicalis [34]): > 256 µg/mL; diameter of the inhibition zone (DIZ) (Staphylococcus aureus [24]): 22.6 mm; MIC (Pseudomonas aeruginosa [25]): 25 µg/mL (≈ 62.9 µM); diameter of the inhibition zone (DIZ) (Escherichia coli [26]): 27.6 mm; diameter of the inhibition zone (DIZ) (Streptococcus pyogenes [27]): 23.2 mm; MBC (Streptococcus pyogenes [28]): 50 µg/mL (≈ 126 µM); MBC (Staphylococcus aureus [29]): 50 µg/mL (≈ 126 µM); MIC (Staphylococcus aureus [30]): 25 µg/mL (≈ 62.9 µM); MFC (Candida albicans [35]): > 256 µg/mL; diameter of the inhibition zone (DIZ) (Pseudomonas aeruginosa [31]): 32.5 mm; MIC90 (Candida albicans [36]): 128 µg/mL (≈ 322 µM); MBC (Klebsiella pneumoniae [32]): 100 µg/mL (≈ 252 µM); MBC (Escherichia coli [33]): 50 µg/mL (≈ 126 µM)
